Data as given in ChEMBL document CHEMBL4602672, “Isolation, Identification, and Decomposition of Antibacterial Dialkylresorcinols from a Chinese Pseudomonas aurantiaca Strain” (2020).
The source made the active and inactive calls. The calls are words filed in the database; no cut-off is given here.

Legend:
[1] = system: Bacillus subtilis; experiment: Antibacterial activity against Bacillus subtilis ATCC 6633 assessed as reduction in microbial growth after 24 hrs by agar well diffusion assay; format: functional; conditions: ATCC 6633, 24 h
[2] = system: Staphylococcus epidermidis; experiment: Antibacterial activity against Staphylococcus epidermidis ATCC 14990 assessed as reduction in microbial growth after 24 hrs by agar well diffusion assay; format: functional; conditions: ATCC 14990, 24 h
[3] = system: Staphylococcus aureus; experiment: Antibacterial activity against Staphylococcus aureus ATCC 12600 assessed as reduction in microbial growth after 24 hrs by agar well diffusion assay; format: functional; conditions: ATCC 12600, 24 h
[4] = system: Enterococcus hirae; experiment: Antibacterial activity against Enterococcus hirae ATCC 8043 assessed as reduction in microbial growth after 24 hrs by agar well diffusion assay; format: functional; conditions: ATCC 8043, 24 h
[5] = system: Streptococcus mutans; experiment: Antibacterial activity against Streptococcus mutans ATCC 25175 assessed as reduction in microbial growth after 24 hrs by agar well diffusion assay; format: functional; conditions: ATCC 25175, 24 h
[6] = system: Staphylococcus aureus; experiment: Antibacterial activity against Staphylococcus aureus ATCC 12600 assessed as reduction in microbial growth at 0.06 to 133 ug/ml after 24 hrs by agar well diffusion assay; format: functional, organism-based
In short: (§1)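 Modified literature MIC protocol against ATCC pathogens. Antibiotics served as positive control and sterile water with DMSO (<5%) as negative control. For the related well-diffusion work, test samples were dissolved in sterile water with DMSO (<5%). MIC given in μg/mL.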

[7] = system: Enterococcus hirae; experiment: Antibacterial activity against Enterococcus hirae ATCC 8043 assessed as reduction in microbial growth at 0.06 to 133 ug/ml after 24 hrs by agar well diffusion assay; format: functional, organism-based; in short: as §1
[8] = system: Streptococcus mutans; experiment: Antibacterial activity against Streptococcus mutans ATCC 25175 assessed as reduction in microbial growth at 0.06 to 133 ug/ml after 24 hrs by agar well diffusion assay; format: functional, organism-based
[9] = system: Bacillus subtilis; experiment: Antibacterial activity against Bacillus subtilis ATCC 6633 assessed as reduction in microbial growth at 0.06 to 133 ug/ml after 24 hrs by agar well diffusion assay; format: functional, organism-based; in short: as §1
[10] = system: Staphylococcus epidermidis; experiment: Antibacterial activity against Staphylococcus epidermidis ATCC 14990 assessed as reduction in microbial growth at 0.06 to 133 ug/ml after 24 hrs by agar well diffusion assay; format: functional, organism-based; in short: as §1

Compound | MIC [1] [µg/mL] | MIC [2] [µg/mL] | MIC [3] [µg/mL] | MIC [4] [µg/mL] | MIC [5] [µg/mL] | Activity [6] | Activity [7] | Activity [8] | Activity [9] | Activity [10]
CN[C@H](CC(C)C)C(=O)N[C@H]1C(=O)N[C@@H](CC(N)=O)C(=O)N[C@H]2C(=O)N[C@H]3C(=O)N[C@H](C(=O)N[C@H](C(=O)O)c4cc(O)cc(O)c4-c4cc3ccc4O)[C@H](O)c3ccc(c(Cl)c3)Oc3cc2cc(c3O[C@@H]2O[C@H](CO)[C@@H](O)[C@H](O)[C@H]2O[C@H]2C[C@](C)(N)[C@H](O)[C@H](C)O2)Oc2ccc(cc2Cl)[C@H]1O [VANCOMYCIN] | 1.1 | – | – | – | – | – | – | – | – | –
CCCCCCC(=O)C1(O)C=C(CCCCC)C(=O)O1 (stereo not given) | 66.7 | 66.7 | 33.4 | 133 | 133 | – | – | – | – | –
Oc1ccc2nc3ccccc3nc2c1 | – | 33.4 | – | – | – | inactive | inactive | inactive | inactive | –
CCCCCCC1=C(O)C(=O)C(CCCCC)=CC1=O | 33.4 | – | – | 133 | 66.7 | inactive | – | – | inactive | inactive
CC1(C)S[C@@H]2[C@H](NC(=O)Cc3ccccc3)C(=O)N2[C@H]1C(=O)O [PENICILLIN G] | – | 0.52 | 0.26 | – | 1.1 | – | – | – | – | –
CCCCCCCC1=CC(=O)C(CCCCCC)=C(O)C1=O | – | – | 133 | – | 133 | – | inactive | – | inactive | inactive
CC1(C)S[C@@H]2[C@H](NC(=O)[C@H](N)c3ccccc3)C(=O)N2[C@H]1C(=O)O [AMPICILLIN] | – | – | – | 1.1 | – | – | – | – | – | –
CCCCCCc1c(O)cc(CCCCC)cc1O [RESORSTATIN] | 8.4 | 4.2 | 4.2 | 4.2 | 4.2 | – | – | – | – | –
CCCCCCC1=C(O)C(=O)C(CCCCC)=C(c2c(CCCCC)cc(O)c(CCCCCC)c2O)C1=O | – | – | – | – | 133 | inactive | inactive | – | – | inactive
CCCCCCC1=C(O)C(=O)C(CCCCC)=C(C2=C(CCCCC)C(=O)C(O)=C(CCCCCC)C2=O)C1=O | 133 | – | 133 | – | 133 | – | inactive | – | – | inactive
CCCCCCCc1cc(O)c(CCCCCC)c(O)c1 | 66.7 | 8.3 | 1.1 | 33.4 | 33.4 | – | – | – | – | –
CCCCCCCC1=CC(O)(C(=O)CCCCCC)OC1=O (stereo not given) | 33.4 | 33.4 | 16.7 | 66.7 | 133 | – | – | – | – | –
